Activity calls are given as the source filed them. No cut-off for these calls is given here.
What was measured:
[1] = tested on: LS174T; assay: Inhibition of anchorage-independent colony formation in 3D culture of human LS174T cells at 5 nM measured after 3 days by soft agar colony formation assay; format: functional, cell-based
Outline: (§1)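 LS174T cells (early passage, <10) were grown in EMEM with 10 % FBS. 20x10³ isolated cells were seeded in 0.35 % agarose over a 0.6 % agarose base layer. Colonies grew for 10 days, with fresh medium every 3 days. They were then treated for 3 days at 5 nM, without or with β-glucuronidase (3700 U/well). Colony size was measured by macroscope imaging; mean ± s.e.m. of 5 independent experiments.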

[2] = tested on: LS174T; assay: Inhibition of anchorage-independent colony formation in 3D culture of human LS174T cells at 5 nM measured after 3 days in presence of beta-glucuronidase by soft agar colony formation assay; format: functional, cell-based; outline: as §1
[3] = tested on: LS174T; assay: Antitumor activity against human LS174T cells xenografted in athymic Balb/c mouse assessed as tumor growth inhibition at 2 mg/kg, iv administered on day 17 and 24; format: functional, organism-based
Outline: (§2)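 Eight-week-old male nude mice were implanted subcutaneously in the dorsal flank with 1x10⁶ LS174T cells in PBS/50 % Matrigel (day 0). Mice were randomized into groups of 6 and given iv doses in PBS–2 % DMSO, with a vehicle-injected control group. Tumor length and width were measured by caliper three times weekly; volume = length x width²/2.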

[4] = Toxicity in athymic Balb/c mouse xenografted with human LS174T cells assessed as effect on body weight at 2 mg/kg, iv administered on day 17 and 24 measured three times a week; format: organism-based; details: in vivo
Outline: (§3)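 LS174T subcutaneous xenografts (1x10⁶ cells in PBS/50 % Matrigel) were set up in eight-week-old male nude mice. Groups of 6 received iv injections in PBS–2 % DMSO, with a vehicle control group. Body weight was recorded three times weekly. Mice were euthanized when tumor volume exceeded 2 cm³.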

[5] = molecular target: Beta-glucuronidase (Escherichia coli (strain K12), UniProt P05804); assay: Prodrug conversion assessed as Escherichia coli beta-glucuronidase mediated MMAE formation after 5 hrs using albumin-conjugated compound by HPLC/HRMS analysis; format: ADME; details: isolated protein
Outline: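 Prodrug 0.49 mg.mL-1 was held in 5 % human serum albumin solution at 37 °C for 4 h to form the albumin adduct. The mixture was diluted 1:3 with 0.02 M phosphate buffer (pH 7), then E. coli β-glucuronidase was added. Analysis was by C18 HPLC coupled to ESI-HRMS in positive ion mode.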

[6] = tested on: LS174T; assay: Antitumor activity against human LS174T cells xenografted in athymic Balb/c mouse assessed as tumor growth inhibition at 3 mg/kg, iv administered on day 17 and 24; format: functional, organism-based; outline: as §2
[7] = Toxicity in athymic Balb/c mouse xenografted with human LS174T cells assessed as effect on body weight at 3 mg/kg, iv administered on day 17 and 24 measured three times a week; format: organism-based; details: in vivo; outline: as §3
[8] = molecular target: Albumin (Homo sapiens, UniProt P02768); assay: Binding affinity to human serum albumin at 0.49 mg/ml after 4 hrs by HPLC/HRMS analysis; details: isolated protein
Chain of Albumin (P02768 whole entry): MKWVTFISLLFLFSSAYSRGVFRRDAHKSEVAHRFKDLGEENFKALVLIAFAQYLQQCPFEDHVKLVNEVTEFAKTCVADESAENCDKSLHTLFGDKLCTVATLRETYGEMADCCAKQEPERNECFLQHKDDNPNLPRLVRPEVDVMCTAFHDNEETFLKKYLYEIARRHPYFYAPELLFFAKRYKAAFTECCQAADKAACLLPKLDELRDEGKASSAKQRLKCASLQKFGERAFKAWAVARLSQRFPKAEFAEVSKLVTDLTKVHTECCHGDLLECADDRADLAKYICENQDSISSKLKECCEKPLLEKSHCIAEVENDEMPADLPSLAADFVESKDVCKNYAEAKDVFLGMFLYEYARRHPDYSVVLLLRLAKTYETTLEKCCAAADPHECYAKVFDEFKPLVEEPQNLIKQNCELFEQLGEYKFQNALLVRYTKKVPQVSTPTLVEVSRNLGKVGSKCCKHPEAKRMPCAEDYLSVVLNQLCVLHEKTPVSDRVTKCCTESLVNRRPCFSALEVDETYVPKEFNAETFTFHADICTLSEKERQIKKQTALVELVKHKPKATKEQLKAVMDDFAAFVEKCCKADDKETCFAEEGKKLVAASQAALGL

Chain of Beta-glucuronidase (P05804 whole entry): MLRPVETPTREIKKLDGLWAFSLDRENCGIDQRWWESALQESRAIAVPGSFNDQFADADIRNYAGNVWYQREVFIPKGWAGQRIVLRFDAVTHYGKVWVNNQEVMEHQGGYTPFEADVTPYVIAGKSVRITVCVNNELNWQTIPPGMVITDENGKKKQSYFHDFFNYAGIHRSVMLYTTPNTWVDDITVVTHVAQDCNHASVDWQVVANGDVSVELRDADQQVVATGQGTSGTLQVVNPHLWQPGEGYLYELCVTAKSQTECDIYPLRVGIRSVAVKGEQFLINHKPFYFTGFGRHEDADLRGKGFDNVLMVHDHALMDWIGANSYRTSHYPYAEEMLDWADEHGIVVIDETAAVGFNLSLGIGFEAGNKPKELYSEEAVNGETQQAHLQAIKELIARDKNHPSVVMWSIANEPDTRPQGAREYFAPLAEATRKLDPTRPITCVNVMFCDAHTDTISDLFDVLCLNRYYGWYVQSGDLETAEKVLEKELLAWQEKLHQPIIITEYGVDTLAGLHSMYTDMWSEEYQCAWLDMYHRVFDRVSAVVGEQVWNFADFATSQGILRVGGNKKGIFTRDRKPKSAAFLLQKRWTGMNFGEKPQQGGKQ

SMILES	inhibition [1]	inhibition [2]	TGI [3]	Activity [4]	Drug metabolism [5]	TGI [6]	Activity [7]	Activity [8]
CC[C@H](C)[C@@H]([C@@H](CC(=O)N1CCC[C@H]1[C@H](OC)[C@@H](C)C(=O)N[C@H](C)[C@@H](O)c1ccccc1)OC)N(C)C(=O)[C@@H](NC(=O)[C@H](C(C)C)N(C)C(=O)OC(Cc1cn(CCOCCOCCOCCOCCOCCOCCOCCOCCOCCOCCNC(=O)CCCCCN2C(=O)C=CC2=O)nn1)c1ccc(O[C@@H]2O[C@H](C(=O)O)[C@@H](O)[C@H](O)[C@H]2O)c([N+](=O)[O-])c1)C(C)C (stereo not given in full)	inactive	Active	Active	Non-Toxic				
CC[C@H](C)[C@@H]([C@@H](CC(=O)N1CCC[C@H]1[C@H](OC)[C@@H](C)C(=O)N[C@H](C)[C@@H](O)c1ccccc1)OC)N(C)C(=O)[C@@H](NC(=O)[C@H](C(C)C)N(C)C(=O)OCc1ccc(NC(=O)OC(Cc2cn(CCOCCOCCOCCOCCOCCOCCOCCOCCOCCOCCNC(=O)CCCCCN3C(=O)C=CC3=O)nn2)c2ccc(O[C@@H]3O[C@H](C(=O)O)[C@@H](O)[C@H](O)[C@H]3O)c([N+](=O)[O-])c2)c(COC(=O)N(C)[C@H](C(=O)N[C@H](C(=O)N(C)[C@@H]([C@@H](C)CC)[C@@H](CC(=O)N2CCC[C@H]2[C@H](OC)[C@@H](C)C(=O)N[C@H](C)[C@@H](O)c2ccccc2)OC)C(C)C)C(C)C)c1)C(C)C (stereo not given in full)	inactive	Active			Metabolite_Detected	Active	Non-Toxic	Active
